Test results reported in PubChem BioAssay AID493091 (Sanford-Burnham Center for Chemical Genomics, 2011).
Out of some 340,000 compounds screened, about 3,000 (0.88%) were called active.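 Rule for the calls: active = inhibition above about 50% at 20 µM (limit read from the data); inactive = the rest.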 This excerpt belongs to a sample that is enriched for actives.

Each compound was assayed against Carboxy-terminal domain RNA polymerase II polypeptide A small phosphatase 1 (Homo sapiens) (UniProt Q9GZU7) (assay: Scp-1 phosphatase inhibitors, primary screen, biochemical, colorimetric, uHTS (AID 493091;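 note: plate controls were DMSO wells with enzyme for no effect and wells lacking enzyme for full effect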)). Conditions: Recombinant Scp1, phosphopeptide, malachite green phosphate absorbance; at 20 µM; stronger effect = higher value.
Sequence of Carboxy-terminal domain RNA polymerase II polypeptide A small phosphatase 1 (Homo sapiens) (Q9GZU7 76-261 limits assumed): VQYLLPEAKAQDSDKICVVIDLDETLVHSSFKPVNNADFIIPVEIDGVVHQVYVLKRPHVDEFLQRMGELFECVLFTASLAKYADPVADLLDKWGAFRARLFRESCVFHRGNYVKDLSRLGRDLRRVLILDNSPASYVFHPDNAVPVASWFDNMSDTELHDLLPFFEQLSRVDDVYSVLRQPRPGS
Method in brief: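 Assay system: SCP-1 catalytic fragment, aa 76-261 | Buffer or medium: Tris acetate buffer pH 5.5 with MgCl2 and Tween-20 | Compound: One concentration, 20 µM, with 1.0% DMSO | Also added: Phospho 17-mer peptide substrate | Signal: Absorbance at 630 nm | Incubation: 45 min enzyme reaction at room temperature | Measure: % inhibition of SCP-1 phosphate liberation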

Compound	inhibition
COc1cccc2cc(-c3cc(=O)oc4cc(C)c(O)cc34)oc12	58.8% (active)
CCOC(=O)N1CCN(C(=O)C2CC(c3ccc(F)cc3)=NO2)CC1 (configuration not stated)	-0.41% (inactive)
Cc1ccc(C)c(-c2nnc(NC(=O)CS(=O)(=O)c3ccccc3)o2)c1	-3.82% (inactive)
CC1CCN(C(=O)COC(=O)CCC(=O)c2cccs2)CC1	0.96% (inactive)
Cc1ccccc1NC(=O)CN1C(=O)N/C(=C\c2cccn2-c2cccc(C(=O)O)c2)C1=O	65.5% (active)
O=C(c1ccccc1F)N1CCN(S(=O)(=O)c2ccc(Br)cc2)CC1	-10.3% (inactive)
COc1cc(/C=C/C2=CC(C)(C)NC(=S)N2)cc(OC)c1OC	83.9% (active)
CSc1ccc(C#N)cc1NC(=O)c1cccc(Cl)c1	-21.5% (inactive)
Cc1ccc(S(=O)(=O)CCC(=O)OCC(=O)NCCc2ccc(S(N)(=O)=O)cc2)cc1	-5.47% (inactive)
COc1ccc(OCc2cc(C(=O)NCC3(C)COC3)no2)c(Cl)c1	-1.65% (inactive)
CC(C)OCC(O)CN1CCN(C(c2ccccc2)c2ccccc2)CC1 (configuration not stated)	-1.8% (inactive)
O=C(NC(=S)Nc1ccc(Cl)c(C(=O)O)c1)c1cncc(Br)c1	5.31% (inactive)
COCCNC(=O)Nc1ccc2nc(-c3ccco3)c(-c3ccco3)nc2c1	79.6% (active)
Cc1cc(C(=O)OCC(=O)NCc2ccco2)c(C)n1-c1ccccc1	73.1% (active)
CCOC(=O)c1cnc(SCC(=O)NCc2ccco2)nc1N	-2.2% (inactive)
CN(C)C=NC(=O)c1cccn1-c1ncc(C(F)(F)F)cc1Cl	-4.15% (inactive)
O=C(CCCOc1ccccc1)NNC(=O)c1ccc(Cl)cc1	0.5% (inactive)
O=C1CC2(CCN(C(=O)COc3ccc(F)cc3)CC2)Oc2ccccc21	1.25% (inactive)
COc1ccc(CN2CCC(n3nccc3NC(=O)CCCc3ccccc3)CC2)cc1C	6.87% (inactive)
C=C1c2cccc(OC)c2O[C@H](C(=O)OCC)[C@@H]1CCCCCC	101% (active)
Cc1noc(C)c1NC(=O)Nc1ccc2c(c1)C(=O)N([C@H](C)CO)C[C@H](C)[C@@H](CN(C)C(=O)Nc1ccccc1)O2	35.8% (inactive)
O=C(COC(=O)c1ccco1)NCc1ccc(Cl)cc1	-4.57% (inactive)
CC(C)c1ccc(C(=O)NCCCc2ccccc2)cc1	-14.7% (inactive)
Cc1ccc(S(=O)(=O)Nc2ccc3c(c2)C(=O)N([C@H](C)CO)C[C@@H](C)[C@@H](CN(C)C(=O)Nc2cccc4ccccc24)O3)cc1	59.1% (active)
Cn1c(N)c(C(=O)COC(=O)c2cccc(S(=O)(=O)N3CCOCC3)c2)c(=O)n(C)c1=O	3.96% (inactive)

Compound	inhibition
CCOc1ccc2nc(N(CCCN(C)C)C(=O)c3ccc(C(=O)c4ccccc4)cc3)sc2c1	65% (active)
Cc1cc(/C=C2/SC(=O)N(CC(=O)N3CCCC3)C2=O)c(C)n1C	-10.3% (inactive)
C[C@H](NC(=O)C1CC(=O)N(c2ccc3c(c2)OCO3)C1)C(=O)NCc1ccco1 (some centres not stated)	-2.53% (inactive)
O=C(COC(=O)c1ccc(O)cc1)Nc1nccs1	-1.45% (inactive)
COc1ccc(CC(=O)N2N=C(C)CC2(O)C(F)(F)F)cc1 (configuration not stated)	-2.15% (inactive)
CC(C)(C)OC(=O)NCCCCCNC(=O)c1[nH]cnc1C(=O)Nc1nccs1	-11.3% (inactive)
CC1C(=O)N2CCCc3cc(S(=O)(=O)NCc4ccc(F)cc4)cc1c32 (configuration not stated)	-5.8% (inactive)
O=C1NN(c2ccccc2)C(=O)/C1=C/c1ccc(-c2cccc(C(=O)O)c2)o1	52% (active)
CCc1nnc(SCc2cccc(F)c2)nc1CC	-10.3% (inactive)
C[C@]1(C(=O)NCCc2c[nH]c3ccccc23)C=C[C@@H](Cc2ccccc2)N1C(=O)c1ccccc1	-5.17% (inactive)
Cc1ccn2c(=O)nc(SCC(=O)NCc3ccc(F)cc3)nc2c1	16.3% (inactive)
COc1ccc(S(=O)(=O)NCCc2cc3ccc(C)c(C)c3[nH]c2=O)cc1	-6.43% (inactive)
O=C(N/N=C/c1ccc2c(c1)OCO2)C(=O)N1CCCC1	-6.72% (inactive)
CCOC(=O)Cc1cc(=O)[nH]c(/N=C(\N)Nc2ccc(OC)cc2)n1	-0.71% (inactive)
Cc1ccc2c(c1)C(c1ccccc1)N(C(=O)c1ccc(S(=O)(=O)N3CCOCC3)cc1)CC(=O)N2 (configuration not stated)	-1% (inactive)
COC(=O)c1ccc(OC(=O)c2nn(C)cc2Cl)c(OC)c1	1.35% (inactive)
COc1cc(SC)ccc1C(=O)NNC(=O)C1COc2ccccc2O1 (configuration not stated)	55.9% (active)
O=C(Cn1cc(/C=N/NC(=O)c2cccc(C(F)(F)F)c2)c2ccccc21)Nc1ccc(F)cc1	90.8% (active)
N#CC1=C(SCc2ccccc2)NC(=O)C(C#N)C12CCCC2 (configuration not stated)	68.9% (active)
O=C(Cn1cnc([N+](=O)[O-])n1)NCCc1ccccc1	-2.5% (inactive)
COc1ccc(NC(=O)c2ccco2)cc1NC(=O)c1ccc(C#N)cc1F	6.99% (inactive)
CC(=O)OCCC(C)C	12.2% (inactive)
CC(C)CCN1CCC(C)(NC(=O)c2ccccc2)C1=O (configuration not stated)	5.05% (inactive)
CCn1cc(CN2CCC(C(=O)Nc3cccc(-c4cccc(Cl)c4)c3)CC2)c(C)n1	-4.7% (inactive)
O=C1NC(c2ccccc2)Cc2ccncc21 (configuration not stated)	5.3% (inactive)

Compound	inhibition
COc1ccc(C(=O)N(CCN2CCOCC2)CC(=O)NC2CCCC2)cc1OC	-4.37% (inactive)
Cc1ccc(-c2nnc(CN3CCN(C)CC3)o2)cc1	-6% (inactive)
Cc1noc(C)c1NC(=O)Nc1cccc2c1O[C@H](CN(C)C(=O)Nc1ccccc1)[C@@H](C)CN([C@H](C)CO)C2=O	-8.19% (inactive)
O=C(COc1ccc(-n2cnnn2)cc1)Nc1ccccc1Cl	58.7% (active)
C=CCc1cccc(/C=N/NC(=O)COc2ccc(-n3cnnn3)cc2)c1O	-8.78% (inactive)
O=C(N/N=C/c1ccc(Cl)c(Cl)c1)c1ccc2nc[nH]c2c1	2.5% (inactive)
O=C(CSc1ccc(-c2ccco2)nn1)Nc1cccc(F)c1	-4.82% (inactive)
CN(c1ccccc1)S(=O)(=O)c1cccc(C(=O)NNC(=O)c2ccncc2)c1	-6.19% (inactive)
COc1cccc(NC(=O)CN(C)C(=O)/C=C/c2cn(-c3ccccc3)nc2-c2cccs2)c1	-11.8% (inactive)
COc1ccccc1C(=O)NN1C(=O)C2C3C=CC(O3)C2C1=O (configuration not stated)	-11.3% (inactive)
CC/C(=C(/c1ccccc1)c1ccc(OCC[N+](C)(C)C)cc1)c1ccccc1	67.4% (active)
C=CCC(Nc1ccccc1)c1cccc(OC)c1OC (configuration not stated)	0.9% (inactive)
Cc1ccc(OCCNC(=O)c2cccc(S(=O)(=O)N3CCN(Cc4ccccc4)CC3)c2)cc1	-10.4% (inactive)
c1ccc(C(c2ccccc2)N2CCN(Cc3nnnn3C3CCCCC3)CC2)cc1	5.01% (inactive)
NC(=O)NC(=O)CSc1nc2cc([N+](=O)[O-])ccc2n1-c1cccc(C(F)(F)F)c1	62.8% (active)
Cn1nc(C(C)(C)C)c([N+](=O)[O-])c1C(N)=O	-0.65% (inactive)
CN(C(=O)CSc1nnc(-c2c[nH]c3ccccc23)o1)C1CCS(=O)(=O)C1 (configuration not stated)	-5.57% (inactive)
CS(=O)(=O)NCc1ccc(C(=O)NCc2ccccc2)cc1	-6.79% (inactive)
Cc1ccc(CNC(=O)Cn2cnc3c(NCc4ccccc4)ncnc32)o1	1.29% (inactive)
COc1ccc(CNC(=O)COc2cccnc2[N+](=O)[O-])cc1	-6.82% (inactive)
CCCn1nc(NS(=O)(=O)c2ccc(F)cc2)c2cc3ccccc3nc21	3.78% (inactive)
Cc1nn(CCOc2ccc(Br)cc2)c(C)c1[N+](=O)[O-]	-14.1% (inactive)
O=C(N/N=C/c1ccco1)c1csc2c1CCCC2	0.11% (inactive)
O=C(Cc1ccc(Br)cc1)NCCc1ccccc1	-9.76% (inactive)
O=C(NN1C(=O)C2C3C=CC(O3)C2C1=O)c1ccncc1 (configuration not stated)	0.55% (inactive)

Compound	inhibition
O=C(Cn1nnc(-c2ccc3c(c2)OCO3)n1)NCc1ccco1	60.1% (active)
COc1cnn(-c2ccc([N+](=O)[O-])cc2)c(=O)c1Cl	-3.84% (inactive)
O=C(C(NS(=O)(=O)c1cccc2nsnc12)c1ccccc1)N1CCN(c2ccccn2)CC1 (configuration not stated)	-0.35% (inactive)
CCCCNc1nc2ccccc2nc1NS(=O)(=O)c1cccs1	-7.43% (inactive)
COc1ccccc1/C=C/C(=O)OCC(=O)NC1CCCCCC1	-7.74% (inactive)
Cc1ccc(-n2c(O)c(C=Nc3ccc(S(=O)(=O)Nc4ncccn4)cc3)c3ccccc3c2=O)cc1C	-12.6% (inactive)
O=C(O)c1ccccc1/C=N/Nc1ccc(S(=O)(=O)Nc2ccc(Cl)cc2)cc1[N+](=O)[O-]	-7.5% (inactive)
COc1ccc(NC(=O)CN(C)C(=O)c2cc(-c3ccc(C)o3)nc3ccccc23)cc1	-3.85% (inactive)
CSc1ccc(Cl)c(C(=O)OCC(=O)N2CCNC2=O)c1	0.5% (inactive)
CC1C(=O)NC(=O)C1c1ccccc1 (configuration not stated)	-3.27% (inactive)
Cc1ccc(-c2nc(CS(=O)CC(=O)N3CCN(c4ncccn4)CC3)c(C)o2)cc1 (configuration not stated)	13.2% (inactive)
O=C(CNC(=O)c1n[nH]c2ccccc12)Nc1cc(Cl)ccc1Cl	5.8% (inactive)
COC(=O)Cc1c(-c2[nH]c3ccccc3c2CC(=O)OC)[nH]c2ccccc12	-13.3% (inactive)
CCOc1ccc(NC(=O)C2CC(=O)N=C(N)S2)cc1 (configuration not stated)	-10.8% (inactive)
O=C(CCNC(=O)c1ccccc1Cl)NCc1ccco1	18.8% (inactive)
C[C@@H]1CN([C@@H](C)CO)C(=O)c2cc(NC(=O)C3CC3)ccc2O[C@H]1CN(C)C	-8.19% (inactive)
COc1ccccc1CCC(=O)OCC(=O)N1CCN(S(=O)(=O)c2ccc(C)cc2C)CC1	-11.1% (inactive)
N#Cc1ccc(C(=O)Nc2cccc3cccnc23)c(F)c1	100% (active)
O=S(=O)(c1ccc(Br)c2ccccc12)N1CCOCC1	-7.33% (inactive)
Cc1c(CCC(=O)O)c(=O)oc2c(C)c(OCc3ccccc3Cl)ccc12	97.5% (active)
c1ccc(CSc2nnc(-c3ccco3)c(-c3ccco3)n2)cc1	79.2% (active)
Clc1ccc(CSc2nnc3c(n2)[nH]c2ccccc23)cc1	-4.5% (inactive)
